Laboratory results: ChEMBL document CHEMBL4725479, “Benzoxaboroles: New Potent Inhibitors of the Carbonic Anhydrases of the Pathogenic Bacterium Vibrio cholerae” (ACS Med Chem Lett, 2020)

Columns and labels:
[1] = Inhibition of Vibrio cholerae beta carbonic anhydrase incubated for 30 mins prior to testing measured for 10 to 100 secs by phenol red-based stopped-flow CO2 hydration assay
How it was run: (§1)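 Stopped-flow CO2 hydrase assay on the α, β and γ isoforms of V. cholerae CA. KI values are the mean of 3 independent assays, with errors of ±5–10% of the reported values.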

[2] = Inhibition of Vibrio cholerae alpha carbonic anhydrase incubated for 30 mins prior to testing measured for 10 to 100 secs by phenol red-based stopped-flow CO2 hydration assay; how it was run: as §1
[3] = Inhibition of Vibrio cholerae gamma carbonic anhydrase incubated for 30 mins prior to testing measured for 10 to 100 secs by phenol red-based stopped-flow CO2 hydration assay; how it was run: as §1

| SMILES | Ki [1] [nM] | Ki [2] [nM] | Ki [3] [nM] |
| --- | --- | --- | --- |
| O=[N+]([O-])c1ccc(NC(=S)Nc2ccc3c(c2)B(O)OC3)cc1 | 933 | 80 | 687 |
| O=C(NCc1ccccc1)Nc1ccc2c(c1)B(O)OC2 | 42100 | 90 | 1870 |
| O=C(Nc1ccc(C(F)(F)F)cc1)Nc1ccc2c(c1)B(O)OC2 | 55100 | 46 | 957 |
| O=C(Nc1ccccc1)Nc1ccc2c(c1)B(O)OC2 | 56400 | 117 | 705 |
| COc1ccc(NC(=S)Nc2ccc3c(c2)B(O)OC3)cc1 | 2300 | 165 | 874 |
| OB1OCc2ccc(NC(=S)Nc3ccc(C(F)(F)F)cc3)cc21 | 1250 | 72 | 1920 |
| OB1OCc2ccc(NC(=S)NCc3ccco3)cc21 | 31900 | 220 | 2000 |
| OB1OCc2ccc(NC(=S)NCCc3ccccc3)cc21 | 18400 | 102 | 554 |
| O=C(NCc1ccco1)Nc1ccc2c(c1)B(O)OC2 | 79900 | 164 | 1230 |
| Nc1ccc2c(c1)B(O)OC2 | 21800 | 165 | 1170 |
| Cc1cc(Cl)cc(CNC(=O)Nc2ccc3c(c2)B(O)OC3)c1 | 61300 | 53 | 718 |
| CC(=O)c1ccc(NC(=O)Nc2ccc3c(c2)B(O)OC3)cc1 | 65100 | 103 | 1130 |
| O=C(Nc1ccc2c(c1)B(O)OC2)Nc1c(Cl)cc(Cl)cc1Cl | 84500 | 76 | 895 |
| OB1OCc2ccc(NC(=S)Nc3ccc(F)cc3)cc21 | 6350 | 112 | 544 |
| O=C(Nc1ccc(Cl)cc1)Nc1ccc2c(c1)B(O)OC2 | 19500 | 56 | 650 |
| Cc1ccc(NC(=S)Nc2ccc3c(c2)B(O)OC3)cc1 | 2590 | 109 | 1760 |
| OB1OCc2ccc(NC(=S)Nc3ccc4ccccc4c3)cc21 | 26000 | 603 | 2970 |
| O=[N+]([O-])c1ccc2c(c1)B(O)OC2 | 8870 | 142 | 818 |
| OB1OCc2ccc(NC(=S)Nc3ccccc3)cc21 | 19100 | 1200 | 834 |
| O=C(Nc1ccc(F)cc1)Nc1ccc2c(c1)B(O)OC2 | 28000 | 48 | 644 |
| COc1ccc(C)cc1NC(=O)Nc1ccc2c(c1)B(O)OC2 | 67300 | 556 | 410 |
| OB1OCc2ccc(NC(=S)NCc3ccccc3)cc21 | 30400 | 96 | 3960 |
| OB1OCc2ccccc21 [BENZOXABOROLE] | 70300 | 319 | 2840 |
| OB1OCc2cc(F)ccc21 [TAVABOROLE] | 97300 | 157 | 841 |
